Data reported in ChEMBL document CHEMBL1667823, “Design and synthesis of 4-arylpiperidinyl amide and N-arylpiperdin-3-yl-cyclopropane carboxamide derivatives as novel melatonin receptor ligands” (Bioorg Med Chem Lett, 2011).

How the values were obtained:
[1] = Displacement of [3H]melatonin from rat MT2 receptor expressed in CHO-Galpha16 cells; type: cell-based
Method in brief: (§1)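 Rat MT1 or MT2 membranes from CHO-Galpha16 cells incubated with [3H]-melatonin (0.5 nM final, 80 Ci/mmol) in 50 mM Tris/HCl pH 7.4, 5 mM MgCl2. Nonspecific binding defined with excess melatonin. Stopped by rapid GF/B filtration with five ice-cold washes. Ki from IC50 via Cheng–Prusoff.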

Rattus norvegicus [2] = species: Rattus norvegicus; assay: Intrinsic activity at rat MT2 receptor expressed in CHO-Galpha16 cells assessed as Ca2+ mobilization after 20 mins by FLIPR assay relative to agomelatine; type: cell-based
Method in brief: (§2)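 CHO-Galpha16 cells expressing rat MT1 or MT2, plated 24 h ahead, loaded with Fluo4-AM (1.5 final) plus pluronic acid in HBSS/20 mM HEPES/0.1% BSA pH 7.4 with 2.5 mM probenecid, 1 h at 37 °C, then washed. Ca2+ read by FLIPR. Agonist mode: 15 s baseline, compound added, 3 min read. Antagonist mode: compound preincubated 20 min at room temperature, then melatonin at EC80, 3 min read.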

[3] = Displacement of [3H]melatonin from rat MT1 receptor expressed in CHO-Galpha16 cells; type: cell-based; method in brief: as §1
[4] = Binding affinity to rat MT1 receptor expressed in CHO-Galpha16 cells assessed as Ca2+ mobilization after 20 mins by FLIPR assay; type: cell-based; method in brief: as §2
[5] = Binding affinity to rat MT2 receptor expressed in CHO-Galpha16 cells assessed as Ca2+ mobilization after 20 mins by FLIPR assay; type: cell-based; method in brief: as §2
CHO-Galpha16 [6] = assay: Intrinsic activity at rat MT1 receptor expressed in CHO-Galpha16 cells assessed as Ca2+ mobilization after 20 mins by FLIPR assay relative to ramelteon; type: cell-based; method in brief: as §2
[7] = (§3) Ratio of Ki for rat MT1 to Ki for rat MT2; method in brief: as §1
Liver microsomes [8] = assay: Intrinsic clearance in human liver microsome at 1 uM by LC/MS analysis; type: ADME
Method in brief: (§4)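 Compound at 1 µM incubated with liver microsomes (0.5 mg/mL protein) and an NADPH-regenerating system, sampled at 0, 5, 15, 30 and 60 min. Quenched, centrifuged supernatants analysed by LC/MS for remaining parent to estimate T1/2.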

[9] = Drug level in rat brain at 10 mg/kg, ip after 1 hr; type: ADME, organism-based; design: dose 10 mg/kg, route intraperitoneal; settings: read-out: Drug uptake
Method in brief: (§5)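 Rats dosed 10 mg/kg IP, with brain and plasma concentrations taken at 1 h. Vehicle varied: 20% HP-bCD, 15% Solutol, or 10% DMSO with 2.5% PEG400 in 15% Solutol. B/P is the brain-to-plasma concentration ratio.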

Liver microsomes [10] = assay: Intrinsic clearance in rat liver microsome at 1 uM by LC/MS analysis; type: ADME; method in brief: as §4
[11] = Drug level in rat plasma at 10 mg/kg, ip after 1 hr; type: ADME, organism-based; design: dose 10 mg/kg, route intraperitoneal; settings: read-out: Drug uptake; method in brief: as §5
[12] = Ratio of drug level in rat brain to plasma at 10 mg/kg, ip after 1 hr; type: ADME, organism-based; design: dose 10 mg/kg, route intraperitoneal; method in brief: as §5
CHO-Galpha16 [13] = assay: Inhibition of rat MT1 receptor expressed in CHO-Galpha16 cells relative to control; type: cell-based; design: concentration or dose not given beside the values; settings: dose or concentration not given here; method in brief: as §2
CHO-Galpha16 [14] = assay: Inhibition of rat MT2 receptor expressed in CHO-Galpha16 cells relative to control; type: cell-based; settings: dose or concentration not given here; method in brief: as §2
[15] = Agonist activity at human MT2 receptor; type: functional
[16] = Agonist activity at human MT1 receptor; type: functional
Rattus norvegicus [17] = species: Rattus norvegicus; assay: as §3; method in brief: as §1

| Structure (SMILES) | EC50 [4] [nM] | EC50 [5] [nM] | Ki [1] [nM] | Intrinsic activity (Rattus norvegicus [2]) [%] | Ki [3] [nM] | Intrinsic activity (CHO-Galpha16 [6]) [%] | also measured |
| --- | --- | --- | --- | --- | --- | --- | --- |
| COc1ccc(C2CCN(C(=O)C3CC3)CC2)cc1 | > 10000 | 5000 | 870 | 94 | 1100 | 58 |  |
| COc1cccc(C2CCN(C(C)=O)CC2)c1 | > 10000 | > 10000 |  | 19 |  | 6 |  |
| O=C(N[C@H]1CCCN(c2cccc(OC(F)(F)F)c2)C1)C1CC1 | > 10000 | 12 | 66 | 53 | 190 | 1 | IC50 [3]: 2100 nM; inhibition (CHO-Galpha16 [13]): 95% |
| O=C(N[C@H]1CCCN(c2cccc(OCCO)c2)C1)C1CC1 | > 10000 | > 10000 | 150 | 12 | 610 | 3 | IC50 [1]: 31 nM; IC50 [3]: 930 nM; inhibition (CHO-Galpha16 [14]): 94%; inhibition (CHO-Galpha16 [13]): 91% |
| Cc1cccc(C2CCN(C(=O)C3CC3)CC2)c1 | > 10000 | > 10000 |  | 15 |  | 0.4 |  |
| CC(C)Oc1cccc(C2CCN(C(=O)C3CC3)CC2)c1 | > 10000 | > 10000 |  | 10 |  | 9 |  |
| COc1ccccc1C1CCN(C(=O)C2CC2)CC1 | > 10000 | > 10000 |  | 3 |  | 2 |  |
| CCCC(=O)N[C@H]1CCN(c2cccc(OC)c2)C1 |  |  |  |  |  |  | Ki [15]: 2.6 nM; Ki [16]: 3.7 nM |
| COc1cccc(N2CCC[C@@H](NC(=O)C3CC3)C2)c1 | 3500 | 93 | 95 | 23 | 1000 | 30 | IC50 [1]: 10 nM; inhibition (CHO-Galpha16 [14]): 97% |
| COc1cccc(-c2cccc(NC(=O)C3CC3)n2)c1 | > 10000 | 1200 | 83 | 57 | 1500 | 15 | IC50 [3]: 3800 nM; inhibition (CHO-Galpha16 [13]): 41% |
| O=C(C1CC1)N1CCC(c2cccc(O)c2)CC1 | > 10000 | 3600 |  | 23 |  | 96 |  |
| CCC(CC)C(=O)N1CCC(c2cccc(OC)c2)CC1 | 2300 | 790 |  | 35 |  | 32 |  |
| COc1cc(N2CCC[C@@H](NC(=O)C3CC3)C2)ccc1Cl | > 10000 | > 10000 | 31 | 23 | 130 | 19 | IC50 [1]: 24 nM; IC50 [3]: 440 nM; Ratio Ki (Rattus norvegicus [17]): 4; inhibition (CHO-Galpha16 [14]): 98%; inhibition (CHO-Galpha16 [13]): 94% |
| COc1cccc(C2CCN(C(=O)C3CCCCC3)CC2)c1 | 7500 | 2800 |  | 36 |  | 42 |  |
| CCOc1cccc(C2CCN(C(=O)C3CC3)CC2)c1 |  |  | 4100 |  | 5700 |  |  |
| COc1cccc(C2CCN(C(=O)c3ccccc3)CC2)c1 | > 10000 | 4400 | 110 | 60 | 650 | 12 |  |
| COc1ccc(C2CCN(C(C)=O)CC2)cc1 | 1700 | 3400 | 360 | 140 | 4700 | 34 |  |

The remaining compounds from weak to strong by EC50 [4], led by results:

| EC50 [4] [nM] | EC50 [5] [nM] | Structure (SMILES) | Ki [1] [nM] | Intrinsic activity (Rattus norvegicus [2]) [%] | Ki [3] [nM] | Intrinsic activity (CHO-Galpha16 [6]) [%] | also measured |
| --- | --- | --- | --- | --- | --- | --- | --- |
| 1700 | 1800 | COc1cccc(C2CCN(C(=O)CC(C)C)CC2)c1 |  | 35 |  | 39 |  |
| 1300 | 42 | CCC(=O)N1CCC(c2cccc(OC)c2)CC1 | 150 | 66 | 810 | 31 |  |
| 640 | 147 | COc1cccc(C2CCN(C(=O)C3CC3(C)C)CC2)c1 (stereo unspecified) |  | 30 |  | 33 |  |
| 610 | 140 | COc1cccc(C2CCN(C(=O)[C@H]3C[C@@H]3C)CC2)c1 | 35 | 65 | 150 | 19 |  |
| 390 | 4.2 | O=C(N[C@H]1CCCN(c2cccc(OC(F)F)c2)C1)C1CC1 | 44 | 57 | 410 | 21 | clearance (Liver microsomes [8]): 48 µL/min/mg; IC50 [3]: 870 nM; inhibition (CHO-Galpha16 [13]): 96%; clearance (Liver microsomes [10]): 485 µL/min/mg |
| 380 | 200 | COc1cccc(C2CCN(C(=O)C3CCC3)CC2)c1 | 67 | 62 | 140 | 52 |  |
| 210 | 110 | COc1cccc(C2CCN(C(=O)C3CCCC3)CC2)c1 |  | 74 |  | 67 |  |
| 170 | 50 | COc1cccc(N2CC(NC(=O)C3CC3)Cc3ccccc32)c1 (racemic) | 6.7 | 35 | 75 | 84 |  |
| 98 | 19 | COc1cccc(C2CCN(C(=O)C(C)C)CC2)c1 | 31 | 76 | 160 | 87 |  |
| 65 | 9.5 | COc1cccc(C2CCN(C(=O)C3CC3)CC2)c1 | 10 | 74 | 40 | 41 | clearance (Liver microsomes [8]): 29 µL/min/mg; Ratio Ki (Rattus norvegicus [17]): 4; concentration at 1 h [9]: 540 nM; clearance (Liver microsomes [10]): 91 µL/min/mg; concentration at 1 h [11]: 390 nM; Kp at 1 h [12]: 1.4 |
| 18 | 2.5 | COc1cccc(N2CCCC2CNC(=O)C2CC2)c1 (racemic) | 3.3 | 98 | 21 | 89 |  |
| 9.7 | 2.9 | COc1cccc(N2CCCC(NC(=O)C3CC3)C2)c1 (racemic) | 2.7 | 99 | 15 | 85 | IC50 [1]: > 10000 nM; IC50 [3]: > 10000 nM; Ki ratio (MT1/MT2) [7]: 5.6 |
| 3.9 | 6.2 | COc1cccc(N2CCC[C@H](NC(=O)C3CC3)C2)c1 | 2.7 | 74 | 9.9 | 77 | clearance (Liver microsomes [8]): 28 µL/min/mg; concentration at 1 h [9]: 180 nM; clearance (Liver microsomes [10]): 616 µL/min/mg; concentration at 1 h [11]: 730 nM; Kp at 1 h [12]: 0.2 |
| 3.1 | 0.89 | CCC(=O)NCC[C@@H]1CCc2ccc3c(c21)CCO3 [RAMELTEON] | 0.03 | 95 | 2 | 100 | clearance (Liver microsomes [8]): 47 µL/min/mg; concentration at 1 h [9]: 390 nM; clearance (Liver microsomes [10]): 60 µL/min/mg; concentration at 1 h [11]: 580 nM; Kp at 1 h [12]: 0.7 |
| 2.1 | 1.4 | COc1ccc2cccc(CCNC(C)=O)c2c1 [AGOMELATINE] | 0.14 | 100 | 1.2 | 94 | clearance (Liver microsomes [8]): 361 µL/min/mg; concentration at 1 h [9]: 1030 nM; clearance (Liver microsomes [10]): 144 µL/min/mg; concentration at 1 h [11]: 700 nM; Kp at 1 h [12]: 1.5 |
| 0.74 | 2.3 | COc1cc(N2CCC[C@H](NC(=O)C3CC3)C2)ccc1Cl | 2.1 | 65 | 1.2 | 73 | clearance (Liver microsomes [8]): 45 µL/min/mg; clearance (Liver microsomes [10]): 199 µL/min/mg |
| 0.56 | 1.1 | COc1ccc2[nH]cc(CCNC(C)=O)c2c1 [MELATONIN] | 0.58 | 97 | 0.99 | 97 |  |
